Experimental data published in ChEMBL document CHEMBL1148460, “Interaction of cycloSal-pronucleotides with cholinesterases from different origins. A structure-activity relationship” (J Med Chem, 2004).
pEC50, pIC50: −log10 of the molar value.

Assays:
Vero = assay: Anti-HSV-1 activity tested in Vero cells; type: functional, cell-based; settings: Chlorocebus sabaeus
Acetylcholinesterase = Acetylcholinesterase (Electrophorus electricus, UniProt O42275); assay: Inhibitory activity towards Electrophorus electricus acetylcholinesterase
Cholinesterase = Cholinesterase (Homo sapiens, UniProt P06276); assay: Inhibitory activity towards human butyrylcholinesterase
Outline: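 Modified Rappaport assay following acetylcholine chloride hydrolysis to acetic acid, with m-nitrophenol indicator in phosphate buffer at pH 7.8 and NaCl. The compound is added in DMSO, and the reaction is started with serum (human, mouse or calf). A420 is read at 25 °C at 0 and 5 min. Final inhibitor is 0.1, 0.5, 1, 5, 10, 30 and 50 µM. IC50 is interpolated from ΔE plots in the pseudolinear region.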

Human gammaherpesvirus 4 = assay: Anti-EBV activity blocking EBV-DNA synthesis; type: functional, organism-based
CCRF-CEM [1] = assay: Anti-HIV-2 activity tested in human lymphocytic CEM cells; type: functional, cell-based
[2] = Half-life was determined; type: ADME; settings: human
CCRF-CEM [3] = assay: Anti-HIV-1 activity tested in human lymphocytic CEM cells; type: functional, cell-based
L1210 = assay: Antitumor activity tested in L1210 cells; type: functional, cell-based; settings: Mus musculus

Cholinesterase, sequence (P06276 whole entry): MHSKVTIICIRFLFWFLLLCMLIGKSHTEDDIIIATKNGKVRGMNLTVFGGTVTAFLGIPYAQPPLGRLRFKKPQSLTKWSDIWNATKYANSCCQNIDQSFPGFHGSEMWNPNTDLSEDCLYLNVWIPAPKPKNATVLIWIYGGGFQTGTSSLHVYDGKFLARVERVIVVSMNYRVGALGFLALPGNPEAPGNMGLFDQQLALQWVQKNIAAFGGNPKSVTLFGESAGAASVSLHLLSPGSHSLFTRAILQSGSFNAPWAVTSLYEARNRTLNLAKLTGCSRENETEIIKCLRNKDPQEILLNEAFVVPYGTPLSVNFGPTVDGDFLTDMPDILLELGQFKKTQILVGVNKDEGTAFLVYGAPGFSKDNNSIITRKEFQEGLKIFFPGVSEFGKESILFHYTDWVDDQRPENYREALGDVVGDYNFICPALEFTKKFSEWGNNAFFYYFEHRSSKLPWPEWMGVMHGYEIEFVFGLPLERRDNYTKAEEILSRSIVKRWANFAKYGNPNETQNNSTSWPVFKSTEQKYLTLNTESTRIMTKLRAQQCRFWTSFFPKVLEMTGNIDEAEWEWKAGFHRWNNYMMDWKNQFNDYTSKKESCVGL
Acetylcholinesterase, sequence (O42275 whole entry): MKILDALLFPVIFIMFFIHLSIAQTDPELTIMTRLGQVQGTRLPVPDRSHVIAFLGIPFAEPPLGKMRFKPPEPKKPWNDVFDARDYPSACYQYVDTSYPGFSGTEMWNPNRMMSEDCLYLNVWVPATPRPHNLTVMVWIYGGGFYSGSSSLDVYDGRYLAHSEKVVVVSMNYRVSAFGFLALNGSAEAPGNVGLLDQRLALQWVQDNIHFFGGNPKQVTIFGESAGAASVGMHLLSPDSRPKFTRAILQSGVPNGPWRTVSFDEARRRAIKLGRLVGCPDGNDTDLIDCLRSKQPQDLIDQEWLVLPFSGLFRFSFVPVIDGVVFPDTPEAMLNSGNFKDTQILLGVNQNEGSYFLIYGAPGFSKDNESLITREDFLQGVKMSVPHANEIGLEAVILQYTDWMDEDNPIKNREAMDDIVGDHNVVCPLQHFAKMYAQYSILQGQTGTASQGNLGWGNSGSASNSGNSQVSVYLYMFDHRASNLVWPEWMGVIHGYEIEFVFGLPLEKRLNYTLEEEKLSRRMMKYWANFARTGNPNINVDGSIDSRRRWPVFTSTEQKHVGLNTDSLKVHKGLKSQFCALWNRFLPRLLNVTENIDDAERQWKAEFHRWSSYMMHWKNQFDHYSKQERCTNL

SMILES | pEC50 (Vero) | pIC50 (Acetylcholinesterase) | pIC50 (Cholinesterase) | pEC50 (Human gammaherpesvirus 4) | pEC50 (CCRF-CEM [1]) | half-life [2] [h] | pEC50 (CCRF-CEM [3]) | pEC50 (L1210)
Cc1cccc2c1OP(=O)(OC[C@H](CO)OCn1cnc3c(O)nc(N)nc31)OC2 (stereo not given in full) | 5.48 | < 4.30 | < 4.30 | – | – | – | – | –
Cc1cccc2c1OP(=O)(OC[C@H]1O[C@@H](N3CC(/C=C/Br)C(=O)NC3=O)C[C@@H]1O)OC2 (stereo not given in full) | – | < 4.30 | < 4.30 | 5.39 | – | – | – | –
Cc1cccc2c1OP(=O)(OCC(CO)CCn1cnc3c(O)nc(N)nc31)OC2 (stereo not given) | 4.75 | < 4.30 | < 4.30 | – | – | – | – | –
Cc1cn(C2C=CC(COP3(=O)OCc4cccc(CCC(=O)OC(C)(C)C)c4O3)O2)c(=O)[nH]c1=O (stereo not given) | – | < 4.30 | 5.47 | – | 6.48 | – | – | –
Cc1cccc2c1O[P@@](=O)(OC[C@@H](CO)OCn1cnc3c(O)nc(N)nc31)OC2 | – | < 4.30 | < 4.30 | 5.48 | – | – | – | –
Cc1cccc2c1OP(=O)(OCCOCn1cnc3c(O)nc(N)nc31)OC2 (stereo not given) | 6.82 | < 4.30 | < 4.30 | – | – | – | – | –
Cc1cn(C2C=CC(COP3(=O)OCc4c(F)c(C(C)(C)C)cc(C(C)(C)C)c4O3)O2)c(=O)[nH]c1=O (stereo not given) | – | < 4.30 | 4.32 | – | – | 6.2 | 6.80 | –
Cc1cccc2c1O[P@](=O)(OC[C@H]1OC(n3cc(F)c(=O)[nH]c3=O)C[C@@H]1O)OC2 (single isomer, unassigned) | – | < 4.30 | < 4.30 | – | – | – | – | 7.36
